Activity calls are given as the source filed them. No cut-off for these calls is given here.
Assays:
U2OS [1] = assay: Cellular uptake in human U2OS cells at 1 uM after 10 to 20 mins by fluorescence microscopy; format: ADME, cell-based
Summary of the method: (§1)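 Uptake into living cells was followed by fluorescence microscopy at 10, 20 and 40 min and at 1, 3, 5 and 24 h. Green-emitting Bodipy conjugates were given at 1 μM. A Bodipy dye-only stain served as control for dye-driven localisation.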

MCF7 [2] = assay: Induction of LPS-induced NO production in human MCF7 cells at 40 uM after 24 hrs using DAR-2 probe by fluorescence assay; format: functional, cell-based
Summary of the method: (§2)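 NO in living cells (PC-3, LNCaP, MCF-7, U-2 OS) was imaged by fluorescence microscopy with the NO-specific red-emitting probe DAR-2 after compound stimulation.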

[3] = Cytotoxicity against human PC3 cells after 24 hrs by WST-1 assay; format: functional, cell-based; settings: PC-3, 24 h
Summary of the method: (§3)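 Dark cytotoxicity (no light exposure) by WST-1 tetrazolium-to-formazan conversion reflecting metabolic activity; compounds tested at concentrations up to 50 μM for 24, 48 or 72 h; IC50 taken as concentration giving 50% inhibition of cell viability.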

PC-3 [4] = assay: Induction of LPS-induced NO production in human PC3 cells at 40 uM after 24 hrs using DAR-2 probe by fluorescence assay; format: functional, cell-based; summary of the method: as §2
MCF7 [5] = assay: Cellular uptake in human MCF7 cells at 1 uM after 20 mins by fluorescence microscopy; format: ADME, cell-based; settings: mcf7, 20 min; summary of the method: as §1
LNCaP [6] = assay: Induction of LPS-induced NO production in human LNCAP cells at 40 uM after 24 hrs using DAR-2 probe by fluorescence assay; format: functional, cell-based; summary of the method: as §2
[7] = Cytotoxicity against human PC3 cells after 48 hrs by WST-1 assay; format: functional, cell-based; settings: PC-3, 48 h; summary of the method: as §3
PC-3 [8] = assay: Induction of mitochondria fragmentation in human PC3 cells at 1 uM after 10 to 40 mins by fluorescence microscopy; format: functional, cell-based
Summary of the method: (§4)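 Live cells were treated with 1 μM Bodipy conjugates for at least 40 min and then co-stained with MitoTracker Red FM (100 nM, 10 min). Imaging by fluorescence microscopy assessed colocalisation with the green signal and the state of the mitochondrial network.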

[9] = Cellular uptake in HEK293T cells at 1 uM after 20 mins by fluorescence microscopy; format: ADME, cell-based; settings: human, hek-293t; summary of the method: as §1
C2C12 [10] = assay: Cytotoxicity against mouse C2C12 cells after 24 hrs by WST-1 assay; format: functional, cell-based; settings: C2C12, 24 h; summary of the method: as §3
[11] = Cellular uptake in human MIAPaCa2 cells at 1 uM after 20 mins by fluorescence microscopy; format: ADME, cell-based; settings: mia paca-2, 20 min; summary of the method: as §1
HeLa = assay: Cellular uptake in human HeLa cells at 1 uM after 20 mins by fluorescence microscopy; format: ADME, cell-based; summary of the method: as §1
[12] = Cellular uptake in human PC3 cells at 1 uM after 20 mins by fluorescence microscopy; format: ADME, cell-based; settings: pc-3, 20 min; summary of the method: as §1
Rattus norvegicus [13] = species on record: Rattus norvegicus; assay: Induction of LPS-induced NO production in rat peritoneal cells at 1 to 10 uM after 24 hrs using DAR-2 probe by fluorescence assay; format: functional, cell-based
Summary of the method: (§5)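 Rat peritoneal cells were treated with conjugates at 0.01–100.0 μM for 24 h. NO production was compared with untreated cells. LPS (100 pg·mL−1) and trilobolide (0.1 μM) were included as references. Data are mean ± SEM of three independent experiments, n = 6.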

[14] = Cytotoxicity against human MIAPaCa2 cells after 72 hrs by WST-1 assay; format: functional, cell-based; settings: MIA PaCa-2, 72 h; summary of the method: as §3
[15] = Cytotoxicity against human MIAPaCa2 cells after 24 hrs by WST-1 assay; format: functional, cell-based; settings: MIA PaCa-2, 24 h; summary of the method: as §3
LNCaP [16] = assay: Cytotoxicity against human LNCAP cells after 24 hrs by WST-1 assay; format: functional, cell-based; summary of the method: as §3
[17] = Cellular uptake in human PC3 cells at 1 uM after 40 mins to 24 hrs by fluorescence microscopy; format: ADME, cell-based; settings: pc-3, 1 µM; summary of the method: as §1
U2OS [18] = assay: Cellular uptake in human U2OS cells at 1 uM after 20 mins by fluorescence microscopy; format: ADME, cell-based; summary of the method: as §1
U2OS [19] = assay: Induction of LPS-induced NO production in human U2OS cells at 40 uM after 24 hrs using DAR-2 probe by fluorescence assay; format: functional, cell-based; summary of the method: as §2
LNCaP [20] = assay: Cytotoxicity against human LNCAP cells after 72 hrs by WST-1 assay; format: functional, cell-based; summary of the method: as §3
U2OS [21] = assay: Cytotoxicity against human U2OS cells after 72 hrs by WST-1 assay; format: functional, cell-based; summary of the method: as §3
U2OS [22] = assay: Cellular uptake in human U2OS cells at 1 uM after 40 mins to 24 hrs by fluorescence microscopy; format: ADME, cell-based; summary of the method: as §1
MCF7 [23] = assay: Cytotoxicity against human MCF7 cells after 24 hrs by WST-1 assay; format: functional, cell-based; settings: MCF7, 24 h; summary of the method: as §3
[24] = Cellular uptake in Endoplasmic reticulum of human LNCAP cells at 1 uM after 1 hr by fluorescence microscopy; format: ADME, cell-based
Summary of the method: (§6)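 Live-cell fluorescence microscopy of cells exposed to Bodipy-labelled conjugates at 1 μM for 1 h. ER was co-stained with ER-Tracker Blue-White DPX (100 nM, 20 min) to check colocalisation. A Bodipy dye-only stain served as control.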

[25] = Cellular uptake in mitochondria of human U2OS cells at 1 uM after 10 to 40 mins by fluorescence microscopy; format: ADME; summary of the method: as §4
Rattus norvegicus [26] = species on record: Rattus norvegicus; assay: Induction of LPS-induced NO production in rat peritoneal cells after 24 hrs using DAR-2 probe by fluorescence assay; format: functional, cell-based
LNCaP [27] = assay: Cellular uptake in human LNCAP cells at 1 uM after 40 mins to 24 hrs by fluorescence microscopy; format: ADME, cell-based; summary of the method: as §1
[28] = Cytotoxicity against human MIAPaCa2 cells after 48 hrs by WST-1 assay; format: functional, cell-based; settings: MIA PaCa-2, 48 h; summary of the method: as §3
LNCaP [29] = assay: Cellular uptake in human LNCAP cells at 1 uM after 20 mins by fluorescence microscopy; format: ADME, cell-based; summary of the method: as §1
A549 = assay: Cellular uptake in human A549 cells at 1 uM after 20 mins by fluorescence microscopy; format: ADME, cell-based; settings: a549, 20 min; summary of the method: as §1
U2OS [30] = assay: Cellular uptake in human U2OS cells at 1 uM after 45 to 60 mins by fluorescence microscopy; format: ADME, cell-based; summary of the method: as §1
[31] = Cellular uptake in human MIAPaCa2 cells at 1 uM after 40 mins to 24 hrs by fluorescence microscopy; format: ADME, cell-based; settings: mia paca-2, 1 µM; summary of the method: as §1
C2C12 [32] = assay: Cytotoxicity against mouse C2C12 cells after 72 hrs by WST-1 assay; format: functional, cell-based; settings: C2C12, 72 h; summary of the method: as §3
[33] = Cytotoxicity against human PC3 cells after 72 hrs by WST-1 assay; format: functional, cell-based; settings: PC-3, 72 h; summary of the method: as §3
Rattus norvegicus [34] = species on record: Rattus norvegicus; assay: Induction of LPS-induced NO production in rat peritoneal cells at 40 uM after 24 hrs using DAR-2 probe by fluorescence assay; format: functional, cell-based; summary of the method: as §5
U2OS [35] = assay: Induction of ER stress in Endoplasmic reticulum of human U2OS cells assessed as small vesicle formation from ER network at 1 uM after 3 to 5 hrs by fluorescence microscopy; format: functional, cell-based
Summary of the method: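 U-2 OS live cells were incubated with conjugates at 1 μM for 1, 3 and 5 h. Fluorescence microscopy was used to score small vesicles or pouches budding from the ER network.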

LNCaP [36] = assay: Cytotoxicity against human LNCAP cells after 48 hrs by WST-1 assay; format: functional, cell-based; summary of the method: as §3
MCF7 [37] = assay: Cytotoxicity against human MCF7 cells after 48 hrs by WST-1 assay; format: functional, cell-based; settings: MCF7, 48 h; summary of the method: as §3
[38] = Cellular uptake in Endoplasmic reticulum of human HeLa cells at 1 uM after 1 hr by fluorescence microscopy; format: ADME, cell-based; summary of the method: as §6
U2OS [39] = assay: Induction of mitochondria fragmentation in human U2OS cells at 1 uM after 10 to 40 mins by fluorescence microscopy; format: functional, cell-based; summary of the method: as §4

## C/C=C(/C)C(=O)O[C@@H]1C[C@H]2C(=C1C)[C@@H]1OC(=O)[C@@](C)(O)[C@@]1(O)[C@@H](OC(=O)CCOCCOCCOCCOCCn1cc(COc3ccc(C4=C5C=CC=[N+]5[B-](F)(F)n5cccc54)cc3)nn1)C[C@]2(C)OC(C)=O
U2OS [1]
  Drug uptake: Active
MCF7 [2]
  Activity: Active
[3]
  IC50: 2.5 µM
PC-3 [4]
  Activity: Active
MCF7 [5]
  Drug uptake: Active
LNCaP [6]
  Activity: Active
[7]
  IC50: 3.1 µM
PC-3 [8]
  Activity: Active
[9]
  Drug uptake: Active
C2C12 [10]
  IC50: 8 µM
[11]
  Drug uptake: Active
HeLa
  Drug uptake: Active
[12]
  Drug uptake: Active
Rattus norvegicus [13]
  Activity: Active
[14]
  IC50: 6.5 µM
[15]
  IC50: > 50 µM
LNCaP [16]
  IC50: 7.4 µM
[17]
  Drug uptake: Active
U2OS [18]
  Drug uptake: Active
U2OS [19]
  Activity: Active
LNCaP [20]
  IC50: 20.5 µM
U2OS [21]
  IC50: 9.1 µM
U2OS [22]
  Drug uptake: Not Active
MCF7 [23]
  IC50: 7.4 µM
[24]
  Drug uptake: Active
[25]
  Drug uptake: Not Active
Rattus norvegicus [26]
  Activity: Dose-dependent effect
LNCaP [27]
  Drug uptake: Active
[28]
  IC50: 9.9 µM
LNCaP [29]
  Drug uptake: Active
A549
  Drug uptake: Active
U2OS [30]
  Drug uptake: Not Active
[31]
  Drug uptake: Active
C2C12 [32]
  IC50: 14.3 µM
[33]
  IC50: 4.1 µM
Rattus norvegicus [34]
  Activity: Active
U2OS [35]
  Activity: Active
LNCaP [36]
  IC50: 0.4 µM
MCF7 [37]
  IC50: 6.3 µM
[38]
  Drug uptake: Active
U2OS [39]
  Activity: Active

## C/C=C(/C)C(=O)O[C@@H]1C[C@H]2C(=C1C)[C@@H]1OC(=O)[C@@](C)(O)[C@@]1(O)[C@@H](OC(=O)CCCCn1cc(COc3ccc(C4=C5C=CC=[N+]5[B-](F)(F)n5cccc54)cc3)nn1)C[C@]2(C)OC(C)=O
U2OS [1]
  Drug uptake: Active
MCF7 [2]
  Activity: Active
[3]
  IC50: 4.2 µM
PC-3 [4]
  Activity: Active
MCF7 [5]
  Drug uptake: Active
LNCaP [6]
  Activity: Active
[7]
  IC50: 4.6 µM
PC-3 [8]
  Activity: Active
[9]
  Drug uptake: Active
C2C12 [10]
  IC50: > 50 µM
[11]
  Drug uptake: Active
HeLa
  Drug uptake: Active
[12]
  Drug uptake: Active
Rattus norvegicus [13]
  Activity: Active
[14]
  IC50: 38.3 µM
[15]
  IC50: > 50 µM
LNCaP [16]
  IC50: 12.7 µM
[17]
  Drug uptake: Active
U2OS [18]
  Drug uptake: Active
U2OS [19]
  Activity: Active
LNCaP [20]
  IC50: > 50 µM
U2OS [21]
  IC50: 9.1 µM
U2OS [22]
  Drug uptake: Not Active
MCF7 [23]
  IC50: > 50 µM
[24]
  Drug uptake: Active
[25]
  Drug uptake: Not Active
Rattus norvegicus [26]
  Activity: Dose-dependent effect
LNCaP [27]
  Drug uptake: Active
[28]
  IC50: 43.5 µM
LNCaP [29]
  Drug uptake: Active
A549
  Drug uptake: Active
U2OS [30]
  Drug uptake: Not Active
[31]
  Drug uptake: Active
C2C12 [32]
  IC50: 15.1 µM
[33]
  IC50: 3.8 µM
Rattus norvegicus [34]
  Activity: Active
U2OS [35]
  Activity: Active
LNCaP [36]
  IC50: 9.7 µM
MCF7 [37]
  IC50: 12.8 µM
[38]
  Drug uptake: Active
U2OS [39]
  Activity: Active

From ChEMBL document CHEMBL3352255, “Tailor-made fluorescent trilobolide to study its biological relevance” (J Med Chem, 2014)
